pEC50, pIC50: −log10 of the molar value. Values after ≈ are worked out from the molar mass of the structure shown. Active and inactive are the calls of the source. No cut-off for these calls is given here.
What was measured:
Mus musculus [1] = assay: Increase in plasma insulin level in wild type DIO mouse at 10 mg/kg, po dosed daily over 3 week period administered 15 mins before oral glucose challenge on first day measured 30 mins after glucose challenge by ELISA; type: functional, organism-based
Homo sapiens [2] = species: Homo sapiens; assay: Selectivity for human FFA4 over FFA3 (unknown origin)
Mus musculus [3] = assay: Toxicity in FFA4 (-/-) DIO mouse assessed as weight gain in at 10 mg/kg, po dosed daily over 3 week period administered 15 mins before oral glucose challenge on first day measured after 21 days; type: organism-based; settings: in vivo, 504 h
[4] = target: T1, Free fatty acid receptor 4 (Homo sapiens, UniProt Q5NUL3); assay: Agonist activity at C-terminal YFP-tagged human FFA4 expressed in HEK293 cells in presence of coelentrazine h by BRET based beta-arrestin-2 interaction assay; type: cell-based
T1 sequence (Q5NUL3 whole entry): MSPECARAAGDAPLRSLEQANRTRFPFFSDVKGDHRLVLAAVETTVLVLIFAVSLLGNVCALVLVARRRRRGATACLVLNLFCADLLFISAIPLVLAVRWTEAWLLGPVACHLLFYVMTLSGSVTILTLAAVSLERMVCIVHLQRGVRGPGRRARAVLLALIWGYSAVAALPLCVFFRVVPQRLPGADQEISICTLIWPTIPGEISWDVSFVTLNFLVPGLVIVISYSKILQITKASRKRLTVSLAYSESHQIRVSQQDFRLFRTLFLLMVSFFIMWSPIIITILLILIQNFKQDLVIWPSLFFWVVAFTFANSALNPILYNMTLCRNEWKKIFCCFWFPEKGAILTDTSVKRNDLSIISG
How it was run: (§1)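 HEK293 cells co-transfected with C-terminal eYFP-fused human FFA4 and β-arrestin-2–Renilla luciferase; plated 24 h post-transfection, used 24 h later. After an HBSS wash, coelenterazine h (2.5 µM) for 15 min, with ligands present for the final 5 min, 37 °C. BRET taken as the 535/475 nm emission ratio. Efficacy relative to 100 µM reference agonist. Three-parameter sigmoidal fits; mean ± S.E. of 2-4 independent experiments.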

[5] = Solubility in FaSSIF solution; type: physicochemical
Mus musculus [6] = assay: Reduction in plasma glucose level in wild type DIO mouse at 10 mg/kg, po dosed daily over 3 week period administered 15 mins before oral glucose challenge on first day by OGTT method; type: functional, organism-based
How it was run: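 Male wild-type and FFA4(-/-) littermates (C57Bl6 background) fed 63% high-fat diet from 6 weeks of age for 5 months. On day 0, fasted 5 h, dosed 10 mg/kg po, then given glucose 3 g/kg po 15 min later. Tail blood sampled from -30 to 180 min; glucose measured in duplicate by colorimetric glucose oxidase assay. n=9 per group; two-way ANOVA with Bonferroni post hoc test.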

[7] = Effect on food intake level in wild type DIO mouse at 10 mg/kg, po dosed daily over 3 week period administered 15 mins before oral glucose challenge on first day measured after 21 days; type: ADME, organism-based; settings: in vivo, 504 h
Mus musculus [8] = assay: Reduction in glucose level in wild type DIO mouse at 10 mg/kg, po dosed daily over 3 week period administered 15 mins before oral glucose challenge on first day measured after 21 days by OGTT method; type: functional, organism-based
[9] = Effect on food intake level in FFA4 (-/-) DIO mouse at 10 mg/kg, po dosed daily over 3 week period administered 15 mins before oral glucose challenge on first day measured after 21 days; type: ADME, organism-based; settings: in vivo, 504 h
[10] = Lipophilicity, log D of the compound at pH 7.4; type: physicochemical; settings: buffer
Homo sapiens [11] = species: Homo sapiens; assay: Selectivity for human FFA4 over human FFA1
[12] = target: Free fatty acid receptor 1 (Homo sapiens, UniProt O14842); assay: Antagonist activity against human FFA1 expressed in human Flp-In T-REx293 cells assessed as as reduction in TUG424-induced response by Fura2-AM dye based calcium mobilization assay; type: functional, cell-based
How it was run: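 Flp-In T-REx 293 cells with inducible human FFA1, seeded at 50000 cells/well and induced with 100 ng/ml doxycycline after 3-4 h adherence. Next day loaded with Fura2-AM for 45 min, washed, then preincubated 15 min in HBSS with test ligand before 300 nM agonist challenge. Fura2 340:380 ratio change read at 510 nm emission. Inhibition expressed as % reduction of the agonist response.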

[13] = target: T2, Free fatty acid receptor 4 (Homo sapiens) (UniProt Q5NUL3); assay: Agonist activity at C-terminal YFP-tagged human FFA4 expressed in HEK293 cells in presence of coelentrazine h by BRET based beta-arrestin-2 interaction assay relative to 100 uM […]; type: cell-based; how it was run: as §1
T2 sequence (whole entry): T1 sequence (Q5NUL3 whole entry)

Mus musculus [14] = assay: Toxicity in wild type DIO mouse assessed as reduction in body weight at 10 mg/kg, po dosed daily over 3 week period administered 15 mins before oral glucose challenge on first day measured after 21 days; type: organism-based; parameters: scale not given: the % may be the effect or the level left; settings: in vivo, 504 h
[15] = target: T1, Free fatty acid receptor 4; assay: Agonist activity at human FFA4 expressed in human Flp-In T-REx293 cells by Fura2-AM dye based calcium mobilization assay; type: functional, cell-based
How it was run: (§2)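 Flp-In T-REx 293 cells with doxycycline-inducible human FFA4 seeded at 50000 cells/well and induced overnight with 100 ng/ml doxycycline. Loaded with Fura2-AM for 45 min, washed three times in HBSS, equilibrated 15 min, then ligand added. Emission at 510 nm with 340/380 nm excitation; response is the change in 340:380 ratio. Efficacy relative to 100 µM reference agonist; 2-4 independent experiments, sigmoidal fits.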

[16] = Effect on water intake level in wild type DIO mouse at 10 mg/kg, po dosed daily over 3 week period administered 15 mins before oral glucose challenge on first day measured after 21 days; type: ADME, organism-based; settings: in vivo, 504 h
Mus musculus [17] = assay: Toxicity in FFA4 (-/-) DIO mouse assessed as reduction in body weight at 10 mg/kg, po dosed daily over 3 week period administered 15 mins before oral glucose challenge on first day measured after 21 days; type: organism-based; settings: in vivo, 504 h
[18] = Solubility in PBS buffer; type: physicochemical
Mus musculus [19] = assay: Reduction in plasma glucose level in mouse at 10 mg/kg, po dosed 15 mins before oral glucose challenge by OGTT method; type: functional, organism-based
How it was run: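 Mice fasted 5 h and given compound orally at 10 mg/kg, 15 min before an oral glucose load of 3 g/kg. Tail-tip blood sampled under local anesthetic 30 min before and immediately before the load, and at 30, 60, 90, 120 and 180 min after it. Glucose measured in duplicate by glucose oxidase colorimetric assay; n=6 mice per group.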

Mus musculus [20] = assay: Reduction in fasting plasma insulin level in wild type DIO mouse at 10 mg/kg, po dosed daily over 3 week period administered 15 mins before oral glucose challenge on first day measured after 21 days by ELISA; type: functional, organism-based
How it was run: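 DIO wild-type and FFA4(-/-) littermates (63% fat diet for 5 months) dosed 10 mg/kg po once daily for 21 days. Fasting blood collected into EDTA and spun at 3,000 g for 5 min at 4 °C; plasma stored at -80 °C. Insulin measured in duplicate by murine insulin ELISA, absorbance at 450 nm.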

[21] = Effect on water intake level in FFA4 (-/-) DIO mouse at 10 mg/kg, po dosed daily over 3 week period administered 15 mins before oral glucose challenge on first day measured after 21 days; type: ADME, organism-based; settings: in vivo, 504 h
[22] = target: T3, Free fatty acid receptor 4 (Mus musculus, UniProt Q7TMA4); assay: Agonist activity mouse FFA4 by BRET based beta-arrestin-2 interaction assay
T3 sequence (Q7TMA4 whole entry): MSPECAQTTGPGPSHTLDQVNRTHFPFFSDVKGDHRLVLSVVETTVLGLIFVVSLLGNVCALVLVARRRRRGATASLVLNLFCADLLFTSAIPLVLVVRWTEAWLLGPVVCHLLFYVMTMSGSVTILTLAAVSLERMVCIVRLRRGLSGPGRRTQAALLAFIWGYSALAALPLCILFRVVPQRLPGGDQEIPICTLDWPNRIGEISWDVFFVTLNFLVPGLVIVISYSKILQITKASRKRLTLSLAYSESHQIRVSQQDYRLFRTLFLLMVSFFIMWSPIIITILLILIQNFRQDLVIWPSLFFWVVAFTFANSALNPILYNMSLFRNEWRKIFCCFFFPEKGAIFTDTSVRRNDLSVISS
How it was run: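 Mouse FFA4 fused C-terminally to eYFP, co-transfected into HEK293 cells with β-arrestin-2–Renilla luciferase. After an HBSS wash, coelenterazine h (2.5 µM) for 15 min, with ligand added for the last 5 min, 37 °C. BRET read as the 535/475 nm luminescence ratio. Three-parameter sigmoidal curve fitting; 2-4 independent experiments.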

[23] = target: T3, Free fatty acid receptor 4; assay: Agonist activity mouse FFA4 by Gq-dependent calcium mobilization assay; type: functional
[24] = target: T2, Free fatty acid receptor 4 (Homo sapiens); assay: Agonist activity at human FFA4 expressed in human Flp-In T-REx293 cells by Fura2-AM dye based calcium mobilization assay relative to 100 uM […]; type: functional, cell-based; how it was run: as §2
Homo sapiens [25] = species: Homo sapiens; assay: Selectivity for human FFA4 over FFA2 (unknown origin)

Chain of Free fatty acid receptor 1 (O14842 whole entry): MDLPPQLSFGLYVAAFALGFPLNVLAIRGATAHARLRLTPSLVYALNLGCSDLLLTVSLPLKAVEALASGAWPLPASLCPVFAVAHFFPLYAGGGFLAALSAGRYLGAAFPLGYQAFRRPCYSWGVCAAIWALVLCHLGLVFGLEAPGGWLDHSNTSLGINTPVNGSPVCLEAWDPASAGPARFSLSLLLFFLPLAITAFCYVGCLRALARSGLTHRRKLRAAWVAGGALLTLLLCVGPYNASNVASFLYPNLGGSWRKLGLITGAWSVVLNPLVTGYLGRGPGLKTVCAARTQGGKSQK

**Q.** Which Activity (Mus musculus [1]) does the source give for `O=S1(=O)c2ccccc2CN1c1cc(F)cc(Oc2ccccn2)c1` here?
**A.** Active

**Q.** And the Selectivity ratio (Homo sapiens [2])?
**A.** > 300

**Q.** What about the Activity (Mus musculus [3]) of the same molecule?
**A.** Non-Toxic

**Q.** What about the pEC50 ([4]; read-out: EC50) of the same molecule?
**A.** 6.89

**Q.** And the EC50 ([4]; read-out: pEC50 (converted))?
**A.** 0.123 µM

**Q.** And the solubility [5]?
**A.** 14 µM (≈ 4.99 µg/mL)

**Q.** And the Activity (Mus musculus [6])?
**A.** Active

**Q.** What about the Activity [7] of the same molecule?
**A.** Non-Toxic

**Q.** And the Activity (Mus musculus [8])?
**A.** Active

**Q.** What about the Activity [9] of the same molecule?
**A.** Non-Toxic

**Q.** And the logD [10]?
**A.** 3.17

**Q.** And the Selectivity ratio (Homo sapiens [11])?
**A.** > 300

**Q.** And the pIC50 [12]?
**A.** < 4.00

**Q.** And the Emax [13]?
**A.** 98%

**Q.** What about the Activity (Mus musculus [14]) of the same molecule?
**A.** 7 to 9%

**Q.** What about the pEC50 [15] of the same molecule?
**A.** 6.63

**Q.** What about the Activity [16] of the same molecule?
**A.** Non-Toxic

**Q.** And the Activity (Mus musculus [17])?
**A.** Non-Toxic

**Q.** What about the solubility [18] of the same molecule?
**A.** 1.3 µM (≈ 0.463 µg/mL)

**Q.** What about the Activity (Mus musculus [19]) of the same molecule?
**A.** Active

**Q.** And the Activity (Mus musculus [20])?
**A.** Active

**Q.** And the Activity [21]?
**A.** Non-Toxic

**Q.** And the pEC50 [22]?
**A.** 6.32

**Q.** And the pEC50 [23]?
**A.** 6.83

**Q.** What about the Emax [24] of the same molecule?
**A.** 130%

**Q.** What about the Selectivity ratio (Homo sapiens [25]) of the same molecule?
**A.** > 300
